This is an account of results in publication PMC7887132 (Chemistry (Weinheim an der Bergstrasse, Germany), 2020).

Bounds are passed on as bounds.

Data set [1] in a line: Solubility in water. It counts as physicochemical.
Data set [2] has as its target EGFR WT (Homo sapiens, UniProt P00533). Nature of the data set: Anti-protein kinase activity, EGFR WT. Format: biochemical. The following applies: for IC50: read-out: Anti-protein kinase activity (IC50) EGFR WT.
Data set [3] deals with c-Met (Homo sapiens, UniProt P08581). Nature of the data set: Anti-protein kinase activity, c-Met. The following applies: for percentage of inactivated c-Met: 1 μM of compound used as inhibitor; for IC50: read-out: Anti-protein kinase activity (IC50) c-Met. It counts as biochemical. In a few lines: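 ELISA kinase-kit format, run in duplicate. Met positive-control enzyme (10 μL of 0.1 unit/μL) goes into wells on ice, with kinase assay buffer containing the test compound. Kinase reaction buffer starts the reaction, 60 min at 30 °C. After washing, HRP-conjugated detection antibody PY-39 is added for 60 min at room temperature, then substrate reagent for 5–15 min, then stop solution. Absorbance is read at 450/540 nm within 30 min.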

Data set [4] deals with Abl WT (Homo sapiens, UniProt P00519). Put plainly: Anti-protein kinase activity, Abl WT. It counts as biochemical. The following applies: read-out: Anti-protein kinase activity (IC50) Abl WT.
Data set [5] deals with FLT1 (Homo sapiens, UniProt P17948). Put plainly: Anti-protein kinase activity, FLT1. It counts as biochemical. Particulars: read-out: Anti-protein kinase activity (IC50) FLT1.
The target in data set [6] is Abl T315I (Homo sapiens, UniProt P00519, T315I). Put plainly: Anti-protein kinase activity, Abl T315I. It counts as biochemical. Particulars: read-out: Anti-protein kinase activity (IC50) Abl T315I.
Data set [7] concerns the target EGFR L858R (Homo sapiens, UniProt P00533, L858R). Put plainly: Anti-protein kinase activity, EGFR L858R. Format: biochemical. Particulars: read-out: Anti-protein kinase activity (IC50) EGFR L858R.
In data set [8] the target is EGFR T790M /L858R (Homo sapiens, UniProt P00533, L858R/T790M). Nature of the data set: Anti-protein kinase activity, EGFR T790M/L858R. Format: biochemical. Particulars: read-out: Anti-protein kinase activity (IC50) EGFR T790M /L858R.
In data set [9] the test system is tyrosine kinases. The following applies: previously synthesized and tested; no reference given; cited from earlier work.

Sequence of FLT1 (P17948 27-1338): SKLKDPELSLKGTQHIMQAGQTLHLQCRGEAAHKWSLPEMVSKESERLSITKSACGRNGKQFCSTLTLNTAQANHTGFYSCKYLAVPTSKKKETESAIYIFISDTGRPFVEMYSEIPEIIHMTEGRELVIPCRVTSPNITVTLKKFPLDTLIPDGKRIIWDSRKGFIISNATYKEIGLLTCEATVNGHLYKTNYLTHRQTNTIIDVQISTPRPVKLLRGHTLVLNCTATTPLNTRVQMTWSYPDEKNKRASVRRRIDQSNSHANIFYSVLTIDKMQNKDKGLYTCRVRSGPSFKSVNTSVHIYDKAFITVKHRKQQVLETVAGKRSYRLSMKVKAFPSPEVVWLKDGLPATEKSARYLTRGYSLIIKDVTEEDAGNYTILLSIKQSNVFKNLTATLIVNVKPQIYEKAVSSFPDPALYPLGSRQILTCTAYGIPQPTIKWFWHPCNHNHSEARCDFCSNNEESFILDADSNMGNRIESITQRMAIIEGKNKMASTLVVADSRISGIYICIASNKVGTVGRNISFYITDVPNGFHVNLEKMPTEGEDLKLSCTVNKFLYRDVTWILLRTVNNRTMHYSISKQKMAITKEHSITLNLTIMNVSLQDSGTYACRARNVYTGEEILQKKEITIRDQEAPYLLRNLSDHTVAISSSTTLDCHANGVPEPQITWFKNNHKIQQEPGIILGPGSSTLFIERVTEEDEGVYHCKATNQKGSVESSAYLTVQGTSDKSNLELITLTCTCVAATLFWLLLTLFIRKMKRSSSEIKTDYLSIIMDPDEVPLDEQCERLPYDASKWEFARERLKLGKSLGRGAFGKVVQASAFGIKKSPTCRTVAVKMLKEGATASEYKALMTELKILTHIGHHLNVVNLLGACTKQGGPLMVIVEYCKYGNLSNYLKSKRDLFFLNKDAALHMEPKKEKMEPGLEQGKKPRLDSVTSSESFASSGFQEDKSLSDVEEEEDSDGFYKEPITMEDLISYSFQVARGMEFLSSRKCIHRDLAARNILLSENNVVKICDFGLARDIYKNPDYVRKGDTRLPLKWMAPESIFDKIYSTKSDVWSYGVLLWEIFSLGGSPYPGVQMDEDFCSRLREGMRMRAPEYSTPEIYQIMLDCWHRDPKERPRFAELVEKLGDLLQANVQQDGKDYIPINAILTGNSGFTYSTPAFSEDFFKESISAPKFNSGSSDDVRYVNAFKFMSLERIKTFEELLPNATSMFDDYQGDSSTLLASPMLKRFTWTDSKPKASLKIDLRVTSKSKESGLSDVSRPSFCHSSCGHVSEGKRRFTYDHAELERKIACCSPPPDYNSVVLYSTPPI
Sequence of c-Met (P08581 25-1390): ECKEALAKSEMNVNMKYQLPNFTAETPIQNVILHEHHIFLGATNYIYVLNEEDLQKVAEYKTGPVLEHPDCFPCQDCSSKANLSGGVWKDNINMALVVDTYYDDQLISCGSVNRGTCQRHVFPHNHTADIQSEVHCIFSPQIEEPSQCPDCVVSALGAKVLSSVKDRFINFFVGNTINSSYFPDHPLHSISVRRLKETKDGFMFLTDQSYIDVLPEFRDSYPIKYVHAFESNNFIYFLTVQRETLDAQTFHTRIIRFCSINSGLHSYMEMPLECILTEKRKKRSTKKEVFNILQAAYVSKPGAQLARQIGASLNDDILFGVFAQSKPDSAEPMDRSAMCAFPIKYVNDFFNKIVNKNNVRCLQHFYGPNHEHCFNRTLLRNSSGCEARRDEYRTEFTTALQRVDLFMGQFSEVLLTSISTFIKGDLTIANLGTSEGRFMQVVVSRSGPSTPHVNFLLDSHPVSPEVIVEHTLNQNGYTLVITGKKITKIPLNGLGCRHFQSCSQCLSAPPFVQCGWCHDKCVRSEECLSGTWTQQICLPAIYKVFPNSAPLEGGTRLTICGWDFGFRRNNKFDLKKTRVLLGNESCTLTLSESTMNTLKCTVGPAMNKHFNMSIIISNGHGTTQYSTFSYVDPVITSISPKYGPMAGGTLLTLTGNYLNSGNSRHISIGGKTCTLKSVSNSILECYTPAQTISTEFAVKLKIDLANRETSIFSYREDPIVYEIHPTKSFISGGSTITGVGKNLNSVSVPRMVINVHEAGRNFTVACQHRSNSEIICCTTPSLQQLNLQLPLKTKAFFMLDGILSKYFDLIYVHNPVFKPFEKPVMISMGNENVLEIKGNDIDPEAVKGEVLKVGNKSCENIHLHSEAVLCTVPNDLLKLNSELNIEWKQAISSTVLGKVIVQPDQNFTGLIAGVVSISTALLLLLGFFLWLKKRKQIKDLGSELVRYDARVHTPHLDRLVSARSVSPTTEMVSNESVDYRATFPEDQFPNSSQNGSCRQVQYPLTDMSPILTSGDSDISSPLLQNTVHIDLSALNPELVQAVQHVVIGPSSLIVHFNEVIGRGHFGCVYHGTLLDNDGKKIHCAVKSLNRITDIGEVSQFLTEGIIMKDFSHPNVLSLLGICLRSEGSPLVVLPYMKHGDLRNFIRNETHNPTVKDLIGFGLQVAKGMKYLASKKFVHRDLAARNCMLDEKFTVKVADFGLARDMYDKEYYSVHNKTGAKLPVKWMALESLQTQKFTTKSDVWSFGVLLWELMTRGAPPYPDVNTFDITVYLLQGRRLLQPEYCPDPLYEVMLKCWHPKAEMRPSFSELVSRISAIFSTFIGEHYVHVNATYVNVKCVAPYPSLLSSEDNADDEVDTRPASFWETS

“2,15-diaza-2,15-bis(tert-butoxycarbonyl)[3.3](2,2’)(4,4’-bithiazolophane) [compound 1]”: in [1], the solubility in water result is “only slightly soluble in water”. In addition, in [2], the “inhibition of EGFR WT (in words)” value is recorded as “partial inhibition”. Also, the “percentage of inactivated EGFR WT” value in data set [2] (1 μM of compound used as inhibitor) was 44%. The IC50 in data set [2] was more than 1000 nM; in data set [3], 603 nM; in data set [4], more than 1000 nM; in data set [5] it was more than 1000 nM; in data set [6] it was more than 1000 nM; in data set [7], more than 1000 nM. In addition, in data set [8], the IC50 was more than 1000 nM. The “percentage of inactivated c-Met” value in data set [3] came to 59%.

As for “2,15-Diaza-2,15-diheptanoyl[3.3](2,2’)(4,4’-bithiazolophane) [compound 3]”, the solubility in water entry in data set [1] is recorded as “only slightly soluble in water”. Further, the IC50 in data set [2], in data set [3], in data set [4], in data set [5], in [6] and in [7] was more than 1000 nM throughout. Also, in [8], the IC50 was more than 1000 nM.

With “2,15-diaza[3.3](2,2’)(4,4’-bithiazolophanium) dichloride [compound 2]”, the solubility in water entry in [1] is given as “almost freely soluble in water”. The IC50 in data set [2], in data set [3], in data set [4], in data set [5], in data set [6] and in [7] was more than 1000 nM in each case. In data set [8], the IC50 is more than 1000 nM. Further, the “anti-c-Met activity (in words)” value in data set [3] is “showed anti-c-Met activity”. For the same molecule, the “percentage of inactivated c-Met” value in [3] is given as 33%.

Regarding “2,6-di(thiazol-4-yl)pyridinophane [compound 5]”, the “inhibitory activity as tyrosine kinases inhibitor” value in data set [9] was “didn’t show any inhibitory activity”.

With `CC(C)COC(=O)N1Cc2nc(cs2)-c2csc(n2)CN(C(=O)OCC(C)C)Cc2nc(cs2)-c2csc(n2)C1` [compound 4, 2,15-Bis(isobutoxycarbonyl)-2,15-diaza[3.3](2,2’)(4,4’-bithiazolophane)], in data set [1], the solubility in water result is recorded as “only slightly soluble in water”. Further, the IC50 in data set [2], in [3], in [4], in [5], in [6] and in [7] was more than 1000 nM in each case. Besides, the IC50 in data set [8] is more than 1000 nM. Further, the “anti-c-Met activity (in words)” value in data set [3] was “showed anti-c-Met activity”. Besides, the “percentage of inactivated c-Met” value in data set [3] was 5%.
